High-throughput results deposited in PubChem BioAssay by several laboratories.
In the library only some 1.4% were active in any assay of this set; here they are far more common.
MOR-DOR ag: agonists of OPRM1-OPRD1 heterodimerization, primary screen, cell-based, luminescence; cells; activation, % at 9.3 µM; Mu-type opioid receptor (Homo sapiens) + Delta-type opioid receptor (Homo sapiens), …; hit rate 0.3% among 340,000;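 note: 0% = vehicle-treated cells and 100% = reference agonist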
Target sequence (P35372 whole entry, looked up): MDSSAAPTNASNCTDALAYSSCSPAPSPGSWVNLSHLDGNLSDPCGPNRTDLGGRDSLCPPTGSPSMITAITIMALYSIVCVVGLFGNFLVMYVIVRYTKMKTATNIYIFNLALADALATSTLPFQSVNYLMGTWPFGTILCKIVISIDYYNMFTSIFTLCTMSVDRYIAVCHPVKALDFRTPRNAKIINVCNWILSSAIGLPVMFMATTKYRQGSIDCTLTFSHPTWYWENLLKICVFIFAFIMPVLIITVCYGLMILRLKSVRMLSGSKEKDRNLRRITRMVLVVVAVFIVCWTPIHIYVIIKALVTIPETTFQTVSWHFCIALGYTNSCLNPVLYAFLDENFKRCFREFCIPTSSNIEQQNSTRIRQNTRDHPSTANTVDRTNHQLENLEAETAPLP
Target sequence (P41143 whole entry, looked up): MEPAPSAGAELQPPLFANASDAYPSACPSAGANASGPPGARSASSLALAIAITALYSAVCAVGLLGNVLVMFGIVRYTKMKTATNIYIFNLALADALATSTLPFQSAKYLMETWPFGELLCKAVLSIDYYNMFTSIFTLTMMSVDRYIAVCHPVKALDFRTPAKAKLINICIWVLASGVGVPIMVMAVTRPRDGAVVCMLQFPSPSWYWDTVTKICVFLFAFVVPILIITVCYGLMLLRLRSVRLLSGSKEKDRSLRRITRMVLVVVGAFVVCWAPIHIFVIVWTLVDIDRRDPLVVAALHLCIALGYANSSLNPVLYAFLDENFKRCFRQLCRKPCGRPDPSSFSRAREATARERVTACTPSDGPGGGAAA
HTR5A ag ctr: HTR5A agonists in luminescence cell assay, primary screen, counter-screen for OPRM1-OPRD1 heterodimer agonist project, full-deck HTS | 5-hydroxytryptamine receptor 5A (Homo sapiens), P47898 | cell-based | activation, % at 9.3 µM | hit rate 0.61% among 340,000; in the data active = activation mostly above about 9.5%, no sharp cut-off; inactive = mostly below about 7.6%;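 note: 0% = cells with vehicle only and 100% = reference agonist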
HTR5A inv ctr: HTR5A inverse agonists in luminescence cell assay, primary screen, counter-screen for OPRM1-OPRD1 heterodimer inverse agonist project, full-deck HTS; 5-hydroxytryptamine receptor 5A (Homo sapiens), P47898; HTR5A cell line, inverse agonism; inhibition, % at 9.3 µM; hit rate 0.083% among 340,000; in the data active = inhibition mostly above about 23%, no sharp cut-off; inactive = mostly below about 18%;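 note: 0% = cells with DMSO and 100% = no-cell wells with DMSO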
Hep lipid drop: inhibitors of hepatocyte lipid droplet formation, primary screen, imaging, high-throughput imaging, BODIPY stain; AML12 mouse hepatocytes, oleate lipid droplets; inhibition, % at 6.5 µM; hit rate 0.4% among 240,000; AID 1656, 2009;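 active = lipid droplet intensity inhibited by at least 50%, with more than 500 cells counted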
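Assay system: AML12 mouse liver cells | Compound: 6.5 µM single-point dosing | Schedule: Overnight exposure | Technique: Fluorescence imaging, 20x objective, two fields per well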
OPRM1-OPRD1 inv: inverse agonists of MOR-DOR heterodimerization, primary screen, cell-based, luminescence. cell-based MOR-DOR heterodimer luminescence, inverse agonism. Mu-type opioid receptor (Homo sapiens) + Delta-type opioid receptor (Homo sapiens), …. hit rate 0.21% among 340,000. AID 504357, 2011. inhibition, % at 9.3 µM; in the data active = inhibition above about 22%, passing the limit was not always enough;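 note: 0% = cells with DMSO and 100% = wells without cells with DMSO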
OPRM1-D1 ag cf: agonists of MOR-DOR heterodimerization, confirmation, cell-based, luminescence | hit rate 45% among 830 | shares compounds with MOR-DOR ag | activation, % at 9.3 µM | cells, luminescence complementation;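 note: 0% = vehicle-treated cells and 100% = reference agonist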
HTR5A ag ctr2: HTR5A agonists in cells, counter-screen for OPRM1-OPRD1 heterodimer agonist project, cell-based, luminescence; shares compounds with MOR-DOR ag; activation, % at 9.3 µM; HTR5A agonist counterscreen; hit rate 8% among 830; in the data active = activation above about 17%;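 note: 0% = vehicle-treated cells and 100% = reference agonist response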
An asterisk follows results filed as active; i = inactive; / = no result given. Cut-off read from the data, not from the text of the source, unless noted: active = activation above about 18%; inactive = the rest.

SMILES	MOR-DOR ag	HTR5A ag ctr	HTR5A inv ctr	Hep lipid drop	OPRM1-OPRD1 inv	OPRM1-D1 ag cf	HTR5A ag ctr2
CC1CCC2(CC1)NC(=O)N(NC(=O)c1cccc(N(C)C)c1)C2=O (stereo not given)	-1.3	-1.6	5.7	/	7.0	/	/
COc1ccc(-n2c3c(cc(C(=O)NNc4ccccc4C)c2=O)C(=O)CC(C)(C)C3)cc1	99.4*	2.8	-7.3	5.1	-470.0	132.5*	-1.0
CCOC(=O)c1sc(NC(=O)CSc2nc(-c3ccco3)cc(C(F)(F)F)n2)c(C(=O)OCC)c1C	-2.0	1.3	-10.2	/	10.4	/	/
COc1ccccc1-c1nc(C#N)c(N2CCc3ccccc3C2)o1	1.3	8.7	-25.8	1.7	-6.8	/	/
Cc1ccc(/C([O-])=C(/C(=S)Nc2ccc(SC(F)F)cc2)[n+]2ccccc2)cc1[N+](=O)[O-]	23.5*	-3.4	-18.8	15.5	-117.8	0.4	7.5
COc1ccccc1N1CCN(C(=O)CSc2nc3ccccc3nc2N2CCCCC2)CC1	1.7	7.3	-22.1	14.5	-10.2	/	/
CC(C)N(C(=O)COC(=O)[C@@H]1CC(O)CN1S(=O)(=O)c1ccc(C(C)(C)C)cc1)C(C)C (stereo not given in full)	1.5	-2.8	7.0	-16.0	-7.6	/	/
Cc1oc(-c2ccccc2Cl)nc1CS(=O)CC(=O)NCc1ccccc1Cl (stereo not given)	-1.6	-3.6	17.5	-3.7	8.2	/	/
COc1ccc(C2C(C#N)=C(N)N(c3sc4c(c3C#N)CCCC4)C3=C2C(=O)CC(C)(C)C3)cc1OC (stereo not given)	22.9*	1.4	-5.2	/	-142.9	30.6*	25.2*
C#CCNC(=O)C1=C[C@H](C2CCCCC2)[C@@H](CCCO)[C@H](OCC)O1	-3.1	2.9	-12.0	-1.7	14.2	/	/
COc1cc(C(=O)Nc2nc3ccc(S(C)(=O)=O)cc3s2)cc(OC)c1C	37.3*	5.5	-15.1	1.7	-198.2	14.0	8.8
Clc1cccc(Cl)c1CSc1nnc(-c2ccncc2)s1	20.9*	1.8	3.7	-20.0	-104.8	8.1	4.6
Cc1ccc2c(c1)N(CC(=O)NC1CCCCCC1)C(=O)c1cccnc1O2	-2.1	2.6	-3.5	-15.6	10.7	/	/
CN(CC(=O)Nc1ccccc1C(F)(F)F)C(=O)CSCc1ccccc1	-2.2	-0.4	1.0	/	11.7	/	/
CCC(CC)C(=O)Nc1cccc(SC)c1	/	/	/	-9.9	/	/	/
COc1ccc(CN2CCC(n3nccc3NC(=O)CCc3ccccc3)CC2)c(C)c1C	23.2*	-1.2	-2.0	-8.8	-117.2	3.8	-1.6
COc1ccc(C2(c3ccc(OC)cc3)NC(=O)N(CC(=O)Nc3ccc(C(=O)N(C)C)cc3)C2=O)cc1	-2.6	-1.3	-5.8	2.0	13.5	/	/
COc1ccccc1N1CCN(C(=O)c2sc3nc(C)nc(N4CCN(c5ccccn5)CC4)c3c2C)CC1	109.5*	15.8	-42.4	-21.8	i	133.9*	-2.7
N/C(Cc1cccc2ccccc12)=N\OC(=O)c1ccc(Br)o1	/	/	/	-9.4	/	/	/
Cc1cc(Br)ccc1NC(=O)CN(C)C(=O)CN1C(=O)NC(C)(C2CC2)C1=O (stereo not given)	0.8	-4.5	11.0	/	-3.1	/	/
CCN1CC(CN(C)Cc2cn(-c3cccc(C)c3)nc2-c2cccc(F)c2)CC1=O (stereo not given)	19.9*	1.6	-4.5	-5.3	-103.7	-0.1	5.0
Oc1cccc(NC(=S)Nc2ccc(SC(F)F)cc2)c1	32.2*	-7.0	18.8	-25.8	-193.1	4.1	1.5
O=C1c2[nH]nc(-c3ccccc3O)c2C(c2ccc(F)cc2)N1Cc1ccco1 (stereo not given)	19.7*	-0.1	0.3	-10.9	-99.5	10.1	1.8
CCCN1C(=O)/C(=C\C=C2/Sc3ccccc3N2CC)SC1=S	/	/	/	21.1	/	/	/
CCc1c(C)nc2ncnn2c1N1CCCC(C(=O)NCc2ccc3c(c2)OCO3)C1 (stereo not given)	-1.9	0.0	-28.9	/	10.4	/	/
SMILES	MOR-DOR ag	HTR5A ag ctr	HTR5A inv ctr	Hep lipid drop	OPRM1-OPRD1 inv	OPRM1-D1 ag cf	HTR5A ag ctr2
COc1ccc2cc3cc(C(=O)Nc4cc(OC)c(OC)c(OC)c4)oc3nc2c1	19.5*	1.3	-36.2	27.6	-122.1	20.6*	5.7
CC1(C)Cc2cccc(OCC(=O)Nc3ccc(OCC(N)=O)cc3)c2O1	-1.5	9.9	-25.6	-14.8	7.2	/	/
CC(C)C1CC(CCNCc2ccc(N(C)C)cc2)(c2ccccc2)CCO1 (stereo not given)	21.1*	6.7	-19.6	-4.1	-113.2	25.0*	-1.4
COc1ccc(C2Nc3ccccc3C(=O)N2Cc2ccco2)cc1COc1ccc([N+](=O)[O-])cc1 (stereo not given)	21.9*	0.9	-2.2	/	-109.9	12.7	-0.8
Cc1cc2occ(CC(=O)N(C)CC(=O)Nc3ccccc3C(F)(F)F)c2cc1C	-0.4	-3.0	7.6	/	1.6	/	/
c1ccc(CCNc2ccnc3cc4ccccc4cc23)cc1	32.0*	9.6	3.8	-8.5	-164.0	24.3*	11.5
COc1ccc(NC(=O)c2cc(C)no2)cc1Cl	-2.1	0.3	-0.8	1.6	11.2	/	/
CC(OC(=O)Cn1[nH]c(=O)c2ccccc2c1=O)C(=O)NC1(C#N)CCCCC1 (stereo not given)	-1.6	-1.0	-10.0	/	10.5	/	/
Cc1ccc(NC(=O)CSc2nc(N)c3cc4c(nc3n2)CCCC4)cc1	29.1*	2.1	-21.5	-8.3	-155.8	28.2*	0.8
Cc1ccc(Cl)cc1NC(=O)CNCC(c1ccccc1)N(C)C (stereo not given)	50.4*	3.5	-12.4	-7.8	-228.4	76.0*	0.9
CCOC(=O)C1(CCOc2ccccc2)CCN(Cc2ccc(NC(C)=O)cc2)CC1	91.8*	-4.2	10.3	17.3	i	7.6	6.8
NNC(=O)Cn1c(-c2nonc2N)nc2ccccc21	/	/	/	6.2	/	/	/
Oc1ccccc1C1SC(c2ccccc2O)SC(c2ccccc2O)S1 (stereo not given)	21.7*	2.0	-7.2	/	-114.6	20.1*	8.1
CCOc1ccc(C(=O)C(CCC(CN(C)C)C(=O)c2ccc(OCC)cc2)CN(C)C)cc1 (stereo not given)	28.9*	14.4*	-60.0	-11.9	-134.8	-4.2	-8.9
COc1ccc(C2=NOC(Cn3nc(C(=O)NCc4cccc(C(F)(F)F)c4)cc3-c3ccccc3)C2)cc1 (stereo not given)	-3.5	0.8	-0.7	/	16.1	/	/
